ChEMBL document CHEMBL3400013, “Synthesis and biological activity evaluation of hydrazone derivatives based on a Tröger's base skeleton” (Bioorg Med Chem, 2015)
Activity calls are given as the source filed them. The calls are words filed in the database; no cut-off is given here.

Columns and labels:
[1] = test system: Pseudomonas aeruginosa; experiment: Antimicrobial activity against multidrug-resistant Pseudomonas aeruginosa A/16575 up to 200 uM after 24 to 48 hrs by broth microdilution method; assay type: functional, organism-based
[2] = test system: HCT-116; experiment: Selectivity index, ratio of IC50 for human MRC5 cells to IC50 for human p53-/- HCT116 cells; assay type: functional
[3] = test system: CCRF-CEM; experiment: Cell cycle arrest in human CCRF-CEM cells assessed as accumulation at S phase at IC50 after 24 hrs by propidium iodide staining-based flow cytometry; assay type: functional
Summary of the method: (§1)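 Cells were then fixed in 70% ethanol, washed in hypotonic citrate buffer, treated with RNase (50 µg/mL) and stained with propidium iodide. Flow cytometry used a 488 nm laser. Apoptosis was scored as the percentage of particles with propidium content below G0/G1.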

[4] = Metal chelating activity of the compound assessed as formation of Zn2+ complex by UV-vis spectrometry; assay type: physicochemical
[5] = test system: MRC5; experiment: Cytostatic activity against human MRC5 cells after 72 hrs by MTT assay; assay type: ADME, cell-based; conditions: MRC5, 72 h
Summary of the method: (§2)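 Cells were seeded at 25,000–30,000 per well and pre-incubated for 24 h at 37°C in 5% CO2. Four-fold compound dilutions were added in duplicate and incubated for 72 h. MTT was added for 1–4 h, and formazan was dissolved in 10% aq SDS (pH 5.5) overnight at 37°C. OD was read at 540 nm. IC50 came from dose-response curves, mean ± SD of eight independent experiments.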

[6] = test system: A549; experiment: Cytostatic activity against human A549 cells after 72 hrs by MTT assay; assay type: functional, cell-based; conditions: A549, 72 h; summary of the method: as §2
[7] = Cytostatic activity against human p53-/- HCT116 cells after 72 hrs by MTT assay; assay type: functional, cell-based; conditions: HCT-116, 72 h; summary of the method: as §2
[8] = Metal chelating activity of the compound assessed as formation of Mg2+ complex by UV-vis spectrometry; assay type: physicochemical
[9] = test system: CCRF-CEM; experiment: Induction of apoptosis in human CCRF-CEM cells assessed as inhibition of DNA synthesis at IC50 after 24 hrs by propidium iodide/BrdU staining by flow cytometry; assay type: functional; parameters: scale not given: the % may be the effect or the level left
[10] = test system: CCRF-CEM; experiment: Induction of apoptosis in human CCRF-CEM cells assessed as apoptotic cells at IC50 after 24 hrs by propidium iodide staining-based flow cytometry; assay type: functional; summary of the method: as §1
[11] = test system: Staphylococcus aureus; experiment: Antimicrobial activity against methicillin-resistant Staphylococcus aureus MRSA 4591 up to 200 uM after 24 to 48 hrs by broth microdilution method; assay type: functional, organism-based
[12] = test system: Candida tropicalis; experiment: Antifungal activity against Candida tropicalis up to 200 uM after 24 to 48 hrs by broth microdilution method; assay type: functional, organism-based
[13] = test system: CCRF-CEM; experiment: Induction of apoptosis in human CCRF-CEM cells assessed as inhibition of DNA synthesis at 5 times IC50 after 24 hrs by propidium iodide/BrdU staining by flow cytometry; assay type: functional; parameters: scale not given: the % may be the effect or the level left
[14] = test system: HCT-116; experiment: Selectivity index, ratio of IC50 for human MRC5 cells to IC50 for human HCT116 cells; assay type: functional
[15] = test system: Staphylococcus aureus; experiment: Antimicrobial activity against Staphylococcus aureus CCM 3953 up to 200 uM after 24 to 48 hrs by broth microdilution method; assay type: functional, organism-based
[16] = test system: MRC5; experiment: Selectivity index, ratio of IC50 for human MRC5 cells to IC50 for human K562-TAX cells; assay type: functional
[17] = Cytostatic activity against human HCT116 cells after 72 hrs by MTT assay; assay type: functional, cell-based; conditions: HCT-116, 72 h; summary of the method: as §2
[18] = Metal chelating activity of the compound assessed as formation of Mn2+ complex by UV-vis spectrometry; assay type: physicochemical
[19] = test system: CCRF-CEM; experiment: Induction of apoptosis in human CCRF-CEM cells assessed as mitotic cells at IC50 after 24 hrs by pH3Ser10+ labeling-based flow cytometry; assay type: functional
[20] = test system: Staphylococcus haemolyticus; experiment: Antimicrobial activity against methicillin-resistant Staphylococcus haemolyticus A1/16568 up to 200 uM after 24 to 48 hrs by broth microdilution method; assay type: functional, organism-based
[21] = test system: CCRF-CEM; experiment: Cell cycle arrest in human CCRF-CEM cells assessed as accumulation at G0/G1 phase at IC50 after 24 hrs by propidium iodide staining-based flow cytometry; assay type: functional; summary of the method: as §1
[22] = Metal chelating activity of the compound assessed as formation of Ca2+ complex by UV-vis spectrometry; assay type: physicochemical
[23] = test system: CCRF-CEM; experiment: Cell cycle arrest in human CCRF-CEM cells assessed as accumulation at G2/M phase at IC50 after 24 hrs by propidium iodide staining-based flow cytometry; assay type: functional; summary of the method: as §1
[24] = test system: K562; experiment: Selectivity index, ratio of IC50 for human MRC5 cells to IC50 for human K562 cells; assay type: functional
[25] = test system: Candida albicans; experiment: Antifungal activity against Candida albicans up to 200 uM after 24 to 48 hrs by broth microdilution method; assay type: functional, organism-based
[26] = test system: CCRF-CEM; experiment: Cell cycle arrest in human CCRF-CEM cells assessed as accumulation at G0/G1 phase at 5 times IC50 after 24 hrs by propidium iodide staining-based flow cytometry; assay type: functional; summary of the method: as §1
[27] = Cytostatic activity against human K562-TAX cells after 72 hrs by MTT assay; assay type: functional, cell-based; summary of the method: as §2
[28] = test system: K562; experiment: Cytostatic activity against human K562 cells after 72 hrs by MTT assay; assay type: functional, cell-based; conditions: K562, 72 h; summary of the method: as §2
[29] = test system: Escherichia coli; experiment: Antimicrobial activity against multidrug-resistant Escherichia coli C/16702 up to 200 uM after 24 to 48 hrs by broth microdilution method; assay type: functional, organism-based
[30] = Metal chelating activity of the compound assessed as formation of Ni2+ complex by UV-vis spectrometry; assay type: physicochemical
[31] = test system: BJ; experiment: Selectivity index, ratio of IC50 for human BJ cells to IC50 for human CEM-DNR cells; assay type: functional
[32] = test system: Nucleic Acid; experiment: Binding affinity to DNA (unknown origin) assessed as DNA intercalation by UV-visible spectrophotometry in presence of Fe3+; assay type: nucleic-acid assay
[33] = Cytostatic activity against human CEM-DNR cells after 72 hrs by MTT assay; assay type: functional, cell-based; summary of the method: as §2
[34] = test system: Nucleic Acid; experiment: Binding affinity to DNA (unknown origin) assessed as DNA intercalation by UV-visible spectrophotometry in presence of Co2+; assay type: nucleic-acid assay
[35] = test system: BJ; experiment: Selectivity index, ratio of IC50 for human BJ cells to IC50 for human K562-TAX cells; assay type: functional
[36] = Metal chelating activity of the compound assessed as formation of Cu2+ complex by UV-vis spectrometry; assay type: physicochemical
[37] = test system: CCRF-CEM; experiment: Induction of apoptosis in human CCRF-CEM cells assessed as inhibition of RNA synthesis at IC50 after 24 hrs by propidium iodide/BrU staining by flow cytometry; assay type: functional; parameters: scale not given: the % may be the effect or the level left
[38] = test system: Nucleic Acid; experiment: Binding affinity to DNA (unknown origin) assessed as DNA intercalation by UV-visible spectrophotometry in presence of Zn2+; assay type: nucleic-acid assay
[39] = Metal chelating activity of the compound assessed as formation of Fe3+ complex by UV-vis spectrometry; assay type: physicochemical
[40] = Metal chelating activity of the compound assessed as formation of Cr3+ complex by UV-vis spectrometry; assay type: physicochemical
[41] = test system: A549; experiment: Selectivity index, ratio of IC50 for human MRC5 cells to IC50 for human A549 cells; assay type: functional
[42] = test system: Escherichia coli; experiment: Antimicrobial activity against Escherichia coli CCM 3954 up to 200 uM after 24 to 48 hrs by broth microdilution method; assay type: functional, organism-based
[43] = Metal chelating activity of the compound assessed as formation of Co2+ complex by UV-vis spectrometry; assay type: physicochemical
[44] = test system: BJ; experiment: Cytostatic activity against human BJ cells after 72 hrs by MTT assay; assay type: ADME, cell-based; summary of the method: as §2

O=C(N/N=C/c1cc(F)ccc1O)c1ccc2c3c(ccc2c1)N1Cc2c(ccc4cc(C(=O)N/N=C/c5cc(F)ccc5O)ccc24)N(C3)C1
Activity [1]: inactive
Ratio IC50 [2]: 51
Activity [3]: 55.45%
Activity [4]: Active
IC50 [5]: 29000 nM
IC50 [6]: 1240 nM
IC50 [7]: 810 nM
Activity [8]: Not Active
Activity [9]: 13.69%
Activity [10]: 40.42%
Activity [11]: inactive
Activity [12]: inactive
Activity [13]: 1.54%
Ratio IC50 [14]: 64.9
Activity [15]: inactive
Ratio IC50 [16]: 17.6
IC50 [17]: 640 nM
Activity [18]: Not Active
Activity [19]: 0.3%
Activity [20]: inactive
Activity [21]: 31.5%
Activity [22]: Not Active
Activity [23]: 13.05%
Ratio IC50 [24]: 18.1
Activity [25]: inactive
Activity [26]: 41.1%
IC50 [27]: 2360 nM
IC50 [28]: 2300 nM
Activity [29]: inactive
Activity [30]: Active
Ratio IC50 [31]: 9.8
Activity [32]: Active
IC50 [33]: 4250 nM
Activity [34]: Active
Ratio IC50 [35]: 17.6
Activity [36]: Active
Activity [37]: 63.13%
Activity [38]: Active
Activity [39]: Active
Activity [40]: Not Active
Ratio IC50 [41]: 33.6
Activity [42]: inactive
Activity [43]: Active
IC50 [44]: 54100 nM

COc1ccc(O)c(/C=N/NC(=O)c2ccc3c4c(ccc3c2)N2Cc3c(ccc5cc(C(=O)N/N=C/c6cc(OC)ccc6O)ccc35)N(C4)C2)c1
Activity [1]: inactive
Ratio IC50 [2]: 495
Activity [3]: 54.03%
Activity [4]: Active
IC50 [5]: 110 nM
IC50 [6]: 230 nM
IC50 [7]: 60 nM
Activity [8]: Not Active
Activity [9]: 50.98%
Activity [10]: 12.97%
Activity [11]: inactive
Activity [12]: inactive
Activity [13]: 31.78%
Ratio IC50 [14]: 622.3
Activity [15]: inactive
Ratio IC50 [16]: 137.7
IC50 [17]: 50 nM
Activity [18]: Not Active
Activity [19]: 0.99%
Activity [20]: inactive
Activity [21]: 30%
Activity [22]: Not Active
Activity [23]: 15.97%
Ratio IC50 [24]: 357.2
Activity [25]: inactive
Activity [26]: 39.05%
IC50 [27]: 210 nM
IC50 [28]: 80 nM
Activity [29]: inactive
Activity [30]: Active
Ratio IC50 [31]: 13.3
Activity [32]: Active
IC50 [33]: 2140 nM
Activity [34]: Active
Ratio IC50 [35]: 137.7
Activity [36]: Active
Activity [37]: 63.95%
Activity [38]: Active
Activity [39]: Active
Activity [40]: Not Active
Ratio IC50 [41]: 123.2
Activity [42]: inactive
Activity [43]: Active
IC50 [44]: 57200 nM
